Measured values published in ChEMBL document CHEMBL2417401, “Evaluation of steroidal amines as lipid raft modulators and potential anti-influenza agents” (Bioorg Med Chem Lett, 2013).

Tests used:
[1] = system: Influenza A virus; experiment: Antiviral activity against Influenza A/PR8/34 (H1N1) virus infected in MDCK2 cells assessed as raft modulation using N-terminally sterol-linked peptide as tracer relative to control; assay type: functional, A/Puerto Rico/8/1934(H1N1), MDCK-II; parameters: concentration or dose not given beside the values
How it was run: (§1)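 Raft liposomes (mol %: cholesterol 35, sphingomyelin 10.5, ganglioside M1 3.5, phosphatidylcholine 25.5, phosphatidylserine 25.5). Tracer is perylene or an N-terminally sterol-linked peptide inserted in the outer leaflet. Liposome/buffer partitioning is read by fluorescence; P is approximated as the membrane/aqueous tracer ratio. Disrafting % = 100×{1−P_steroid/P_DMSO}; augmentation % = −100×{1−P_DMSO/P_steroid}.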

[2] = system: Influenza A virus; experiment: Antiviral activity against Influenza A/PR8/34 (H1N1) virus infected in MDCK2 cells assessed as raft modulation using perylene as tracer relative to control; assay type: functional, A/Puerto Rico/8/1934(H1N1), MDCK-II; parameters: concentration or dose not given beside the values; how it was run: as §1
[3] = system: Influenza A virus; experiment: Antiviral activity against Influenza A/PR8/34 (H1N1) virus infected in MDCK2 cells assessed as inactivation of virus by virucidal assay relative to control; assay type: functional, A/Puerto Rico/8/1934(H1N1), MDCK-II; parameters: concentration or dose not given beside the values
How it was run: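 Influenza A/PR8/34 (H1N1) incubated with compound for 30 min, then titrated by focus reduction assay (cell ELISA in MDCKII cells with anti-nucleoprotein antibody HB65). Activity expressed relative to DMSO solvent control set at 100%.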

[4] = system: Influenza A virus; experiment: Antiviral activity against Influenza A/PR8/34 (H1N1) virus infected in MDCK2 cells assessed as inhibition of virus budding by ELISA relative to control; assay type: functional, A/Puerto Rico/8/1934(H1N1), MDCK-II
How it was run: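 Infected MDCKII cells biotinylated 6 h post-infection; excess biotin quenched, and virus budded over the next hour harvested. Biotinylated particles captured on streptavidin-coated plates and detected by ELISA. Result relative to DMSO solvent control (100%).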

[5] = Therapeutic index, ratio of MTD for MDCK2 cells to IC50 for Influenza A/PR8/34 (H1N1) virus; assay type: cell-based; settings: dog, read-out: TI
How it was run: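 TI = MTC/IC50. IC50 comes from a focus reduction cell ELISA (anti-NP antibody HB65) in MDCKII cells, which were pre-incubated 5 min with serially diluted compound and then infected with serially diluted A/PR8/34. IC50 was obtained by regression where a dose-effect relation was seen; assays were run at least twice.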

[6] = Cytotoxicity against MDCK2 cells assessed as maximum tolerated concentration by lactate dehydrogenase release assay; assay type: cell-based, Canis lupus familiaris, MDCK-II; settings: dog, read-out: MTD
How it was run: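 Maximum tolerated concentration in MDCKII cells from LDH release, determined under focus reduction assay conditions.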

[7] = system: Influenza A virus; experiment: Antiviral activity against Influenza A/PR8/34 (H1N1) virus infected in MDCK2 cells assessed as inhibition of virus reproduction by ELISA; assay type: functional, organism-based; settings: A/Puerto Rico/8/1934(H1N1), MDCK-II

| Compound | Activity [1] | Activity [2] | Activity [3] | inhibition (INH) [4] | selectivity ratio [5] | MNTC [6] | IC50 [7] | IC90 [7] |
| --- | --- | --- | --- | --- | --- | --- | --- | --- |
| CC(C)CCC[C@@H](C)[C@H]1CC[C@H]2[C@@H]3CC[C@H]4C[C@H](O)[C@@H](N)C[C@]4(C)[C@H]3CC[C@]12C | 32.3% | 26.5% | 75.5% | 53% | 16 | 75 µM | 4.7 µM | 62 µM |
| CC(C)CCC[C@@H](C)[C@H]1CC[C@H]2[C@@H]3CC[C@H]4C[C@H](CN)CC[C@]4(C)[C@H]3CC[C@]12C | -39.6% | -60.3% | 50.9% | 12.7% | 10.1 | 37.5 µM | 3.7 µM | 7.7 µM |
| CC(C)CCC[C@@H](C)[C@H]1CC[C@H]2[C@@H]3CC[C@H]4NCCC[C@]4(C)[C@H]3CC[C@]12C | 36.1% | 2.8% | 0% | 20.4% | 2.5 | 15 µM | 5.9 µM |  |
| CN[C@H]1CC[C@@]2(C)[C@@H](CC[C@@H]3[C@@H]2CC[C@]2(C)[C@@H]([C@H](C)CCCC(C)C)CC[C@@H]32)C1 | -7% | -50.5% | 0% | 33.8% | 7.6 | 25 µM | 3.3 µM | 17.5 µM |
| CC(C)CCC[C@@H](C)[C@H]1CC[C@H]2[C@@H]3CC[C@@]4(O)[C@H](O)[C@@H](O)CC[C@]4(C)[C@H]3CC[C@]12C | -36.5% | -65.2% | 76.7% | 39.4% | 0.9 | 15 µM | 16.1 µM |  |
| CC(C)CCC[C@@H](C)[C@H]1CC[C@H]2[C@@H]3CC[C@H]4CCNCC[C@]4(C)[C@H]3CC[C@]12C |  |  | 44.1% | 61.8% | 3.8 | 12.5 µM | 3.3 µM | 9.7 µM |
| CC(C)CCC[C@@H](C)[C@H]1CC[C@H]2[C@@H]3CC[C@H]4C[C@H](N)CC[C@]4(C)[C@H]3CC[C@]12C | 56.3% | -72.8% | 28.5% | 79.9% | 7.9 | 15 µM | 1.9 µM | ≥ 15 µM |
| CC(C)CCC[C@@H](C)[C@H]1CC[C@H]2[C@@H]3CC[C@@]4(O)[C@H](O)C(=O)CC[C@]4(C)[C@H]3CC[C@]12C |  |  |  |  |  |  | 16 µM |  |
| CC(C)CCC[C@@H](C)[C@H]1CC[C@H]2[C@@H]3CC[C@H]4C[C@@H](N(C)C)CC[C@]4(C)[C@H]3CC[C@]12C | 15.6% | 15.5% | 0% | 42.8% | 4.1 | 15 µM | 3.7 µM | ≥ 15 µM |
| CC(C)CCC[C@@H](C)[C@H]1CC[C@H]2[C@@H]3CC=C4C[C@@H](N)CC[C@]4(C)[C@H]3CC[C@]12C | 78.8% | 83.2% | 63.4% | 50.9% | 2.9 | 25 µM | 8.6 µM | 11.4 µM |
| CC(C)CCC[C@@H](C)[C@H]1CC[C@H]2[C@@H]3CC[C@H]4C[C@@H](CCN)CC[C@]4(C)[C@H]3CC[C@]12C | 31.2% | -38.2% | 132% | 65% | 23.8 | 50 µM | 2.1 µM | 13.4 µM |
| CC(C)CCC[C@@H](C)[C@H]1CC[C@H]2[C@@H]3CC[C@H]4C[C@](O)(CN)CC[C@]4(C)[C@H]3CC[C@]12C | 15.6% | -41.5% | 64.2% | 41% | 10.9 | 25 µM | 2.3 µM | 21.5 µM |
| CC(C)CCCC(C)C1CCC2C3CCC4CC(N)CCC4(C)C3CCC12C (centres undefined) | -7.1% | -42.4% | 47.8% | 51.8% | 8.8 | 15 µM | 1.7 µM | 9 µM |
| CC(C)CCC[C@@H](C)[C@H]1CC[C@H]2[C@@H]3CC[C@H]4C[C@@H](CN)CC[C@]4(C)[C@H]3CC[C@]12C | -39.3% | -66.6% | 90.3% | 30.7% | 9.4 | 37.5 µM | 4 µM | 11.6 µM |
| CC(C)CCC[C@@H](C)[C@H]1CC[C@H]2[C@@H]3CC[C@H]4C[C@@H]([N+](C)(C)C)CC[C@]4(C)[C@H]3CC[C@]12C.[I-] | 83.5% | 90.3% | 16% | 94.4% | 3.6 | 12.5 µM | 3.5 µM | ≥ 12.5 µM |
